Assay [1] has as its target T1, Pyruvate kinase PKM (Homo sapiens, UniProt P14618). Description: Activation of PKM2 (unknown origin) by pyruvate kinase-lactate dehydrogenase coupled assay.
Target sequence in this assay (P14618 whole entry): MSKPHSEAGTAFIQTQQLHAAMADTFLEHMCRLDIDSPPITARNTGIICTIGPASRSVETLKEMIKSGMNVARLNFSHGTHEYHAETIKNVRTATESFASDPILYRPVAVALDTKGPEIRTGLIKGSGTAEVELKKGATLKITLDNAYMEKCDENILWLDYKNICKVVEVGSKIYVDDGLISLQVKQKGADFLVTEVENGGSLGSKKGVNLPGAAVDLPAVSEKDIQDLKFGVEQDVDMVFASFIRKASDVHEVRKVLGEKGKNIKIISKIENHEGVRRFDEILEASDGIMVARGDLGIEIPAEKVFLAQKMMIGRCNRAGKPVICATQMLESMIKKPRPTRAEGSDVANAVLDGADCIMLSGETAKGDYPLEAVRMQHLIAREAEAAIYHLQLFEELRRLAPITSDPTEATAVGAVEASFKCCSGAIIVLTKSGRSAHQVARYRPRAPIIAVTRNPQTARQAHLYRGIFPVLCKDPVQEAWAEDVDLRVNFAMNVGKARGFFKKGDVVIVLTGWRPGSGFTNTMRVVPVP
Assay [2] can be described thus: Growth inhibition of human BCL2 Jurkat cells by MTT assay. The format is functional. The procedure, abridged: (§1)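 Cells were treated with varying compound concentrations and viability was read by MTT assay. IC50 values are reported ± error. Normal fibroblasts were tested alongside.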
The subject of a further assay is COLO 201. The experiment in a line: Growth inhibition of human Colo-201 cells by MTT assay. The format is functional, cell-based. The procedure, abridged:
as §1
In general terms: Tetrazolium assays rely on reduction of a dye to a coloured formazan, in cell work by metabolically active cells.

Assay [3] concerns MCF7. Description: Growth inhibition of human MCF7 cells by MTT assay. The format is functional, cell-based. The procedure, abridged: as §1
A short description of assay [4]: Growth inhibition of human Mesenchymal stem cells by MTT assay. The format is tissue-based. The procedure, abridged: as §1
Another assay concerns MDA-MB-231. The experiment in a line: Growth inhibition of human MDA-MB-231 cells by MTT assay. It is filed as functional, cell-based. The procedure, abridged:
as §1

The target in assay [5] is T1, Pyruvate kinase PKM. The experiment in a line: Activation of […] in human MCF7 cells assessed as increase in tetramer formation at 100 nM measured after 48 hrs by DSS cross linker assay. The format is cell-based. As to conditions: filed as activator. The method in brief:
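MCF-7 cells exposed to 100 nM for 48 h, then cross-linked with disuccinimidyl suberate (DSS). Tetrameric PKM2 was read as the 250 kDa band and compared with untreated MCF-7 control cells.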
Target sequence in this assay (P14618 2-531 limits assumed): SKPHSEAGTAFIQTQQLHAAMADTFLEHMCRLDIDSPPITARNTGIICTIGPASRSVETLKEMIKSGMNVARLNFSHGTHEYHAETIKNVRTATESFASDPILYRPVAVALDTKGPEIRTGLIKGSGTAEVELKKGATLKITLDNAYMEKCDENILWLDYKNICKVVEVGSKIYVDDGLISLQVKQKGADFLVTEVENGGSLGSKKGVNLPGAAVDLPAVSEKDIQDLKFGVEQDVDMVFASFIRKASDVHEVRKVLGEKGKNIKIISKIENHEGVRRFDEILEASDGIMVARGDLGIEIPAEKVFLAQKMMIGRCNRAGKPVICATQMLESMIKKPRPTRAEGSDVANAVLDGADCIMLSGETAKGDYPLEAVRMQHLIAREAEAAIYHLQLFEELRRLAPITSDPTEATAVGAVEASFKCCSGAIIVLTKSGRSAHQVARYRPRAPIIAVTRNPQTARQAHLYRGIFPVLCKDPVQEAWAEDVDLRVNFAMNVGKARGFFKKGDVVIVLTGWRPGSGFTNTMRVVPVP

The target in assay [6] is T1, Pyruvate kinase PKM. The experiment in a line: Activation of PKM2 (unknown origin) assessed as increase in tetramer formation by measuring scattering by Dynamic Light Scattering assay. To be noted: filed as activator.
Target sequence in this assay (P14618 2-531 limits assumed): as above
Assay [7] deals with MCF7. Description: Induction of apoptosis in human MCF7 cells assessed as viable cells at 100 nM incubated for 48 hrs by AnnexinV/PI staining based flow cytometry. It is filed as functional. To be noted: read-out: Activity.
In assay [8] the test system is MCF7. Description: Induction of apoptosis in human MCF7 cells assessed as necrotic cells at 100 nM incubated for 48 hrs by AnnexinV/PI staining based flow cytometry. It is filed as functional. (In general: In flow cytometry, cells or beads pass a laser one at a time.)
The subject of assay [9] is MCF7. Description: Induction of apoptosis in human MCF7 cells assessed as early apoptotic cells at 100 nM incubated for 48 hrs by AnnexinV/PI staining based flow cytometry. The format is functional.
Assay [10] relates to MCF7. The experiment in a line: Induction of apoptosis in human MCF7 cells assessed as late apoptotic cells at 100 nM incubated for 48 hrs by AnnexinV/PI staining based flow cytometry. The format is functional.

The structures appear in SMILES notation. Activity calls are given as the source filed them. The calls are words filed in the database; no cut-off is given here.

One may read the EC50 as the concentration at which the effect is half-maximal. As usually defined, the IC50 is the concentration needed to halve the response being measured. High values mean weaker potency in that assay, low ones greater potency in that assay.

At Pyruvate kinase PKM [1], `CCOC(=O)/C(=C\c1ccc(B(O)O)cc1)C(=O)c1sc(Nc2ccc(F)cc2)nc1-c1ccccc1` had an EC50 of 6.11 µM. Further, the IC50 in assay [2] turned out to be 0.09 µM; in the assay with COLO 201, 5.58 µM; in the assay with MCF7 [3], 2.71 µM; in [4], 29.4 µM; with MDA-MB-231, 36.6 µM.
At Pyruvate kinase PKM [1], `CCOC(=O)/C(=C\c1ccc(B(O)O)cc1)C(=O)c1sc(Nc2ccccc2)nc1N(C)C` showed a concentration for a half-maximal effect (EC50) of 7.15 µM. For the same compound, the 50% inhibitory concentration (IC50) came out at 6.36 µM in assay [2]; 2.81 µM in the assay on COLO 201; 1.5 µM in the assay with MCF7 [3]; 40.6 µM in assay [4]; 38 µM in the assay on MDA-MB-231.
`CCOC(=O)/C(=C\c1ccc(B(O)O)cc1)C(=O)c1sc(Nc2ccc(Cl)cc2)nc1N(C)C`: the result at Pyruvate kinase PKM [5] and on Pyruvate kinase PKM [6] was Active. This compound displayed an EC50 on Pyruvate kinase PKM [1] of 5.69 µM. Moreover, the concentration for half-maximal inhibition (IC50) in assay [2] was 2.82 µM; with COLO 201, 3.75 µM; in the assay on MCF7 [3], 0.08 µM; in assay [4], 23.9 µM; in the assay with MDA-MB-231, 34.9 µM. Besides, in the assay on MCF7 [7], the viability at 0.1 µM came to 45.3%. Also, the Activity in the assay on MCF7 [8] is listed as 22.37%; in the assay with MCF7 [9], 8.81%; in the assay on MCF7 [10] it was 23.5%.
Consider `COc1cccc2c1C(=O)c1c(O)c3c(c(O)c1C2=O)C[C@@](O)(C(=O)CO)C[C@@H]3O[C@H]1C[C@H](N)[C@H](O)[C@H](C)O1` [DOXORUBICIN], for which the concentration for half-maximal inhibition (IC50) turned out to be 3.03 µM in assay [2], 0.8 µM in the assay with COLO 201, 2.37 µM in assay [4] and 1.3 µM in the assay with MDA-MB-231.
`CCOC(=O)/C(=C\c1ccc(B(O)O)cc1)C(=O)c1sc(Nc2ccc(OC)cc2)nc1N(C)C` gave an EC50 at Pyruvate kinase PKM [1] of 8.17 µM. Besides, the IC50 in [2] is 0.57 µM; in the assay on COLO 201 it was 5.5 µM; in the assay with MCF7 [3], 2.72 µM; in [4], 25.8 µM; with MDA-MB-231, 58.7 µM.

The values are drawn from ChEMBL document CHEMBL4819109, “Discovery of boronic acid-based potent activators of tumor pyruvate kinase M2 and development of gastroretentive nanoformulation for oral dosing” (Bioorg Med Chem Lett, 2021).
